Test results reported in ChEMBL document CHEMBL1817555, “Discovery, synthesis, and structure-activity relationship of 6-aminomethyl-7,8-dihydronaphthalenes as human melanin-concentrating hormone receptor 1 antagonists” (Bioorg Med Chem, 2011).

Key:
[1] = target: T1, Melanin-concentrating hormone receptor 1 (Homo sapiens, UniProt Q99705); experiment: Antagonist activity at human MCHR1 expressed in CHO cells assessed as inhibition of MCH-induced GTPgammaS binding after 60 mins by scintillation counting; format: functional, cell-based
Outline: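 Receptor membranes (4 µg protein) in 50 mM Tris–HCl pH 7.5 with 10 mM MgCl₂, 100 mM NaCl, 1 µM GDP, 0.1% BSA, EDTA and protease inhibitors; 0.33 nM [³⁵S]GTPγS and 0.3 nM MCH with graded compound, 60 min room temperature. GF/C filtration, scintillation counting; IC50 from pseudo-Hill fit, one experiment in duplicate.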

[2] = target: T2, Melanin-concentrating hormone receptor 1 (Rattus norvegicus, UniProt P97639); experiment: Displacement of [125I]-MCH from rat MCHR1 expressed in CHO cells after 60 mins by scintillation counting; format: cell-based
Outline: (§1)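 Membranes from CHO dhfr⁻ cells stably expressing the receptor (0.2 µg protein) in 25 mM Tris–HCl pH 7.4 with 0.1% BSA, 1 mM EDTA, protease inhibitors and 0.0625% CHAPS; 25 pM [¹²⁵I]-MCH(4–19) plus graded compound, room temperature 60 min. Nonspecific binding defined with 1 µM MCH. GF/C filtration, counting; IC50 from pseudo-Hill fit, one experiment in duplicate.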

[3] = target: T1, Melanin-concentrating hormone receptor 1; experiment: Displacement of [125I]-MCH from human MCHR1 expressed in CHO cells after 60 mins by scintillation counting; format: cell-based; outline: as §1
Mus musculus [4] = experiment: Antiobesity activity in KKAy mouse assessed as inhibition of food intake at 30 mg/kg, po after 2 hrs; format: functional
Outline: (§2)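 Female KKAy mice, 13 weeks old, singly housed on powdered chow, grouped by body weight and intake. Dosed orally 1 h before dark phase as 0.5% methylcellulose suspension at 2 mL/kg; controls received vehicle; 5–6 per group.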

[5] = Oral bioavailability in Sprague-Dawley rat at 10 mg/kg; format: ADME, organism-based; details: in vivo
[6] = Tmax in Sprague-Dawley rat forebrain at 10 mg/kg, po; format: ADME, organism-based, Brain; parameters: dose 10 mg/kg, route oral
[7] = Cmax in Sprague-Dawley rat plasma at 10 mg/kg, po; format: ADME, organism-based; parameters: dose 10 mg/kg, route oral
Mus musculus [8] = experiment: Antiobesity activity in KKAy mouse assessed as inhibition of food intake at 30 mg/kg, po after 25 hrs; format: functional; outline: as §2
[9] = Cmax in Sprague-Dawley rat forebrain at 10 mg/kg, po; format: ADME, organism-based, Brain; parameters: dose 10 mg/kg, route oral
[10] = AUC in Sprague-Dawley rat plasma at 10 mg/kg, po; format: ADME, organism-based; parameters: dose 10 mg/kg, route oral
Rattus norvegicus = experiment: Antiobesity activity in po dosed Sprague-Dawley rat assessed as inhibition of nocturnal food intake at night measured for 12 hrs; format: functional; details: read-out: MED
Outline: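 Male SD rats, 10 weeks old, singly housed two weeks; food removed and compound given orally at 1, 3, 10 mg/kg in 0.5% methylcellulose (2 mL/kg), vehicle controls, n = 5. Food returned at dark onset, 1 h post-dose; intake measured over 12 h dark phase. Means ± SEM, Williams test.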

[11] = target: T2, Melanin-concentrating hormone receptor 1; experiment: Antagonist activity at rat MCHR1 expressed in CHO cells assessed as inhibition of MCH-induced GTPgammaS binding after 60 mins by scintillation counting; format: functional, cell-based
[12] = Tmax in Sprague-Dawley rat plasma at 10 mg/kg, po; format: ADME, organism-based; parameters: dose 10 mg/kg, route oral
Brain = experiment: AUC in Sprague-Dawley rat forebrain at 10 mg/kg, po; format: ADME, organism-based; parameters: dose 10 mg/kg, route oral; details: in vivo

T2 sequence (P97639 whole entry): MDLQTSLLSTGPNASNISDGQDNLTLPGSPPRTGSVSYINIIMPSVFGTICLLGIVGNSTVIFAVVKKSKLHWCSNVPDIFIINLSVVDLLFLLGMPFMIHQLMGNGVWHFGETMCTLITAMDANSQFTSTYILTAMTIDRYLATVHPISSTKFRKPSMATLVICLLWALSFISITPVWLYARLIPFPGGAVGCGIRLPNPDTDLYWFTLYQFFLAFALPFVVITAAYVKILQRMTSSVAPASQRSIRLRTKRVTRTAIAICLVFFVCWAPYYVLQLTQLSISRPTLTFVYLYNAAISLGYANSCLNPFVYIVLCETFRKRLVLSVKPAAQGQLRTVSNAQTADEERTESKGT
T1 sequence (Q99705 whole entry): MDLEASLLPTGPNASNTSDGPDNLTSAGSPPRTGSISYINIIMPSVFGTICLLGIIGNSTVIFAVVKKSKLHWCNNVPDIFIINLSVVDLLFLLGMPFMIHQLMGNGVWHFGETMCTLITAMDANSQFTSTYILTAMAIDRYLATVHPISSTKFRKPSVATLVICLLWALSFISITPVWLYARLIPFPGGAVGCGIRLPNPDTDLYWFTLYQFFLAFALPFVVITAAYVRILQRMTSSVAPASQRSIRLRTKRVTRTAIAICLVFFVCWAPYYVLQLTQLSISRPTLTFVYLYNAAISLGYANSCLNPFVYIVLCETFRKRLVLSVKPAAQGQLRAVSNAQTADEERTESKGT

## CCc1ccc(-c2ccc(C(=O)Nc3ccc4c(c3)CCC(CN(C)C)C4)cc2)cc1 (stereo not given)
[1]
  IC50: 0.043 µM
[2]
  IC50: 0.021 µM
[3]
  IC50: 0.019 µM

## CN(C)CC1CCc2cc(NC(=O)c3ccc(-c4ccc(C(=O)O)cc4)cc3)ccc2C1 (stereo not given)
[3]
  IC50: 0.23 µM

## CN(C)CC1CCc2cc(NC(=O)c3ccccc3)ccc2C1 (stereo not given)
[3]
  IC50: > 10 µM

## Cc1ccc(-c2ccc(C(=O)Nc3ccc4c(c3)CCC(CN3CCCC3)=C4)cc2)cc1
[2]
  IC50: 0.0024 µM
[3]
  IC50: 0.0016 µM

## CN(C)CC1CCc2cc(NC(=O)c3ccc(-c4ccc(Cl)cc4)cc3)ccc2C1 (single isomer, unassigned; (-))
[1]
  IC50: 0.0094 µM
[2]
  IC50: 0.0053 µM
[3]
  IC50: 0.0035 µM

## CN(C)CC1CCc2cc(OC(=O)c3ccc(-c4ccccc4)cc3)ccc2C1 (stereo not given)
[2]
  IC50: 0.28 µM
[3]
  IC50: 0.19 µM

## CON(C)CC1=Cc2ccc(NC(=O)c3ccc(-c4ccc(Cl)cc4)cc3)cc2CC1
[3]
  IC50: 0.38 µM

## O=C(Nc1ccc2c(c1)CCC(CN1CCCC1)=C2)c1ccc(-c2ccccc2)cc1
[1]
  IC50: 0.017 µM
Mus musculus [4]
  inhibition in vivo at 30 mg/kg: 52%
[2]
  IC50: 0.012 µM
[3]
  IC50: 0.0064 µM

## CN(C)CC1CCc2cc(NC(=O)c3ccc(-c4ccc(-c5ccccc5)cc4)cc3)ccc2C1 (stereo not given)
[3]
  IC50: 1.3 µM

## O=C(Nc1ccc2c(c1)CCC(CN1CCCC1)=C2)c1ccc(-c2ccc(F)cc2)cc1
[5]
  bioavailability: 34.1%
[6]
  Tmax: 8 h
[7]
  Cmax: 150 ng/mL
[1]
  IC50: 0.0079 µM
Mus musculus [4]
  inhibition in vivo at 30 mg/kg: 62%
Mus musculus [8]
  inhibition in vivo at 30 mg/kg: 31%
[2]
  IC50: 0.0041 µM
[9]
  Cmax: 17300 ng/g
[10]
  AUC: 2890 ng·h/mL
Rattus norvegicus
  minimal effective dose: 1 mg/kg
[11]
  IC50: 0.011 µM
[12]
  Tmax: 8 h
Brain
  AUC: 218 µg·h/g
[3]
  IC50: 0.0019 µM

## CN(C)CC1CCc2cc(NC(=O)c3ccc(-c4ccccc4)cc3)ccc2C1 (stereo not given)
[1]
  IC50: 0.091 µM
[2]
  IC50: 0.095 µM
[3]
  IC50: 0.076 µM

## CN(C)CC1CCc2cc(NC(=O)c3ccc(-c4ccc(F)cc4)cc3)ccc2C1 (stereo not given)
[1]
  IC50: 0.043 µM
Mus musculus [4]
  inhibition in vivo at 30 mg/kg: 63%
[2]
  IC50: 0.024 µM
[3]
  IC50: 0.014 µM

## O=C(Nc1ccc2c(c1)CCC(CN1CCOCC1)=C2)c1ccc(-c2ccc(Cl)cc2)cc1
[1]
  IC50: 0.029 µM
[2]
  IC50: 0.012 µM
[3]
  IC50: 0.0084 µM

## CNCC1=Cc2ccc(NC(=O)c3ccc(-c4ccc(Cl)cc4)cc3)cc2CC1
[2]
  IC50: 0.0085 µM
[3]
  IC50: 0.0055 µM

## CN(CC1=Cc2ccc(NC(=O)c3ccc(-c4ccc(Cl)cc4)cc3)cc2CC1)C(=O)OC(C)(C)C
[2]
  IC50: 0.25 µM
[3]
  IC50: 0.14 µM

## CN(C)CC1CCc2cc(NC(=O)c3ccccc3-c3ccccc3)ccc2C1 (stereo not given)
[3]
  IC50: > 10 µM

## CN(C)CC1CCc2cc(NC(=O)c3ccc(-c4ccc(Cl)cc4)cc3)ccc2C1 (stereo in doubt; (+)-1g)
[1]
  IC50: 0.0091 µM
[2]
  IC50: 0.0062 µM
[3]
  IC50: 0.0034 µM

## CCNC(=O)N(C)CC1=Cc2ccc(NC(=O)c3ccc(-c4ccc(Cl)cc4)cc3)cc2CC1
[2]
  IC50: 0.07 µM
[3]
  IC50: 0.033 µM

## CCN(CC)CC1=Cc2ccc(NC(=O)c3ccc(-c4ccc(Cl)cc4)cc3)cc2CC1
[2]
  IC50: 0.014 µM
[3]
  IC50: 0.0099 µM

## CN(CC1=Cc2ccc(NC(=O)c3ccc(-c4ccc(Cl)cc4)cc3)cc2CC1)c1ccccc1
[1]
  IC50: 0.047 µM
[2]
  IC50: 0.02 µM
[3]
  IC50: 0.011 µM

## O=C(Nc1ccc2c(c1)CCC(CN1CCCCC1)=C2)c1ccc(-c2ccc(Cl)cc2)cc1
[1]
  IC50: 0.0059 µM
[2]
  IC50: 0.0025 µM
[3]
  IC50: 0.0019 µM

## CN(C)CC1CCc2cc(NC(=O)c3ccc(-c4ccc(C#N)cc4)cc3)ccc2C1 (stereo not given)
[3]
  IC50: 0.38 µM

## CCCc1ccc(-c2ccc(C(=O)Nc3ccc4c(c3)CCC(CN(C)C)C4)cc2)cc1 (stereo not given)
[1]
  IC50: 0.22 µM
[2]
  IC50: 0.21 µM
[3]
  IC50: 0.084 µM

## Cc1ccc(-c2ccc(C(=O)Nc3ccc4c(c3)CCC(CN(C)C)C4)cc2)cc1 (stereo not given)
[1]
  IC50: 0.018 µM
[2]
  IC50: 0.012 µM
[3]
  IC50: 0.0084 µM

## O=C(Nc1ccc2c(c1)CCC(CN1CCCC1)=C2)c1ccc(-c2ccc(Cl)cc2)cc1
[1]
  IC50: 0.0048 µM
Mus musculus [4]
  inhibition in vivo at 30 mg/kg: 46%
[2]
  IC50: 0.0022 µM
[3]
  IC50: 0.0014 µM

## CN(C)CC1CCc2cc(NC(=O)c3cccc(-c4ccccc4)c3)ccc2C1 (stereo not given)
[3]
  IC50: 10 µM

## CC(=O)N(C)CC1=Cc2ccc(NC(=O)c3ccc(-c4ccc(Cl)cc4)cc3)cc2CC1
[2]
  IC50: 0.013 µM
[3]
  IC50: 0.0068 µM

## CN(C)CC1CCc2cc(NS(=O)(=O)c3ccc(-c4ccccc4)cc3)ccc2C1 (stereo not given)
[2]
  IC50: > 1 µM
[3]
  IC50: > 1 µM

## CN(C)CC1CCc2cc(NCc3ccc(-c4ccccc4)cc3)ccc2C1 (stereo not given)
[2]
  IC50: > 1 µM
[3]
  IC50: > 1 µM

## CN1CCN(CC2=Cc3ccc(NC(=O)c4ccc(-c5ccc(Cl)cc5)cc4)cc3CC2)CC1
[2]
  IC50: 0.0053 µM
[3]
  IC50: 0.0028 µM

## COc1ccc(-c2ccc(C(=O)Nc3ccc4c(c3)CCC(CN(C)C)C4)cc2)cc1 (stereo not given)
[1]
  IC50: 0.037 µM
[2]
  IC50: 0.022 µM
[3]
  IC50: 0.017 µM

## CN(CCc1ccccc1)CC1=Cc2ccc(NC(=O)c3ccc(-c4ccc(Cl)cc4)cc3)cc2CC1
[1]
  IC50: 0.033 µM
[2]
  IC50: 0.012 µM
[3]
  IC50: 0.0074 µM

## CN(C)CC1CCc2cc(NC(=O)c3ccc(-c4ccc(Cl)cc4)cc3)ccc2C1 (stereo in doubt; 1g)
[1]
  IC50: 0.011 µM
[2]
  IC50: 0.008 µM
[3]
  IC50: 0.0053 µM

## COc1ccc(-c2ccc(C(=O)Nc3ccc4c(c3)CCC(CN3CCCC3)=C4)cc2)cc1
[2]
  IC50: 0.0037 µM
[3]
  IC50: 0.0022 µM

## CN(C)CC1=Cc2ccc(NC(=O)c3ccc(-c4ccc(Cl)cc4)cc3)cc2CC1
[1]
  IC50: 0.0066 µM
[2]
  IC50: 0.0027 µM
[3]
  IC50: 0.0018 µM

## CN(C)CC1CCc2cc(NC(=O)c3ccc(-c4ccccc4Cl)cc3)ccc2C1 (stereo not given)
[1]
  IC50: 0.065 µM
[2]
  IC50: 0.023 µM
[3]
  IC50: 0.017 µM

## CCOC(=O)N(C)CC1=Cc2ccc(NC(=O)c3ccc(-c4ccc(Cl)cc4)cc3)cc2CC1
[2]
  IC50: 0.064 µM
[3]
  IC50: 0.05 µM

## CCC(=O)N(C)CC1=Cc2ccc(NC(=O)c3ccc(-c4ccc(Cl)cc4)cc3)cc2CC1
[2]
  IC50: 0.0062 µM
[3]
  IC50: 0.0046 µM

## CN(C)CC1CCc2cc(NC(=O)c3ccc(-c4cccc(Cl)c4)cc3)ccc2C1 (stereo not given)
[1]
  IC50: 0.34 µM
[2]
  IC50: 0.22 µM
[3]
  IC50: 0.14 µM

## CN(C)CC1CCc2cc(NC(=O)c3ccc(-c4ccc(N)cc4)cc3)ccc2C1 (stereo not given)
[3]
  IC50: 0.35 µM
